Measurements taken from ChEMBL document CHEMBL4011629, “New Disubstituted Quindoline Derivatives Inhibiting Burkitt's Lymphoma Cell Proliferation by Impeding c-MYC Transcription” (J Med Chem, 2017).
Calls of active or inactive are those of the source. The calls are words filed in the database; no cut-off is given here.

Legend:
[1] = Stabilization of 5'-FAM/3'-TAMRA labeled c-Myc Pu22 G-quadruplex DNA (unknown origin) assessed as change in melting temperature at 2 uM by FRET assay
In short: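 FRET melting of FAM/TAMRA-labelled FPu22T (0.2 μM) in 10 mM Tris-HCl pH 7.4 with 2 mM KCl, ligand 2 μM, in a real-time PCR machine. Excitation 470 nm, emission 530 nm, read every 1 °C from 37 to 99 °C after 30 s hold at each step; ΔTm versus probe alone.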

[2] = Stabilization of c-Myc Pu27 G-quadruplex DNA (unknown origin) assessed as induction of parallel G-quadruplex formation in presence of K+ ions by CD spectroscopic analysis
In short: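 CD spectra: Pu27 at 5 μM in 10 mM Tris-HCl pH 7.4 without or with 100 mM KCl, annealed 95 °C 5 min, slow-cooled, kept at 4 °C overnight, with ligand. Scanned 230–400 in a 4 mm quartz cuvette, 1 nm bandwidth and step, 0.5 s/point; buffer baseline subtracted.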

[3] = Inhibition of NM23-H2 binding to 5'-FAM labeled c-Myc Pu27 G-quadruplex DNA (unknown origin) preincubated for 1 hr followed by NM23-H2 addition by electrophoretic mobility shift assay
In short: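 Annealed labelled Pu27 (1.5 μM) was preincubated with 10 μM agent or 5% DMSO for 1 h at 25 °C. […] Complexes were resolved on 5% native PAGE in 0.5× TBE at 4 °C, 150 V. Inhibition was taken against the no-compound complex band (set as 100%); three runs, Hill-fit IC50.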

Homo sapiens [4] = organism: Homo sapiens; assay: Effect on c-Myc DNA translocated chromosome product in human Raji cells assessed as decrease in amplification of exon-2 after 12 hrs by RT-PCR method; assay type: cell-based
In short: (§1)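 RAJI cells, which retain NHE III1, and CA46 cells, which lack NHE III1 and the P1/P2 promoters, were exposed to graded compound concentrations for 12 h. Total RNA (2 μg) was reverse-transcribed with oligo dT18 and M-MLV. c-MYC exons 1 and 2, NM23-H2 and β-actin were amplified by real-time PCR against untreated cells. Three repeats were done; two-tailed unpaired t-test.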

Homo sapiens [5] = organism: Homo sapiens; assay: Effect on c-Myc DNA translocated chromosome product in human CA46 cells assessed as decrease in amplification of exon-2 up to 4 uM after 12 hrs by RT-PCR method; assay type: cell-based; in short: as §1
Raji [6] = assay: Antitumor activity against human Raji cells xenografted in NOD/SCID nude mouse assessed as reduction in tumor volume at 30 mg/kg, ip administered once daily for 2 weeks relative to control; assay type: functional
In short: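 NOD/SCID mice were implanted subcutaneously in the underarm with RAJI cells (5 × 10^6 per 100 μL of RPMI 1640 with 10% serum). Tumours reached […] after 1 week, and mice were then randomised. […] Tumour volume was recorded daily and tumour weight at the end.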

[7] = Drug uptake in human Raji cells at 1 uM after 12 to 48 hrs; assay type: ADME, cell-based
Homo sapiens [8] = organism: Homo sapiens; assay: Inhibition of NM23-H2 binding to c-Myc G-quadruplex DNA in human Raji cells up to 4 uM after 6 hrs by ChIP-PCR method; assay type: cell-based
Raji [9] = assay: Antiproliferative activity against human Raji cells measured every 3 days up to 15 days; assay type: functional, cell-based
In short: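 RAJI cells (1.0 × 10^5 per well, six-well plates) were exposed every 3 days to a subcytotoxic ligand concentration or 0.1% DMSO. At each point cells were counted and viability checked, then flasks were reseeded at 1.0 × 10^5 cells. This continued for 15 days.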

Raji [10] = assay: Cell cycle arrest in human Raji cells assessed as accumulation at S phase after 12 hrs by propidium iodide staining based flow cytometry (reference value: 32.2%); assay type: functional
Raji [11] = assay: Cell cycle arrest in human Raji cells assessed as accumulation at S phase after 24 hrs by propidium iodide staining based flow cytometry (reference value: 32.2%); assay type: functional
Raji [12] = assay: Cell cycle arrest in human Raji cells assessed as accumulation at G2/M phase after 24 hrs by propidium iodide staining based flow cytometry (reference value: 24.4%); assay type: functional
Raji [13] = assay: Cell cycle arrest in human Raji cells assessed as accumulation at G0/G1 phase after 48 hrs by propidium iodide staining based flow cytometry (reference value: 38.5%); assay type: functional
Raji [14] = assay: Cell cycle arrest in human Raji cells assessed as accumulation at S phase after 48 hrs by propidium iodide staining based flow cytometry (reference value: 32.2%); assay type: functional
Raji [15] = assay: Induction of apoptosis in human Raji cells assessed as late apoptotic cells at 0.5 uM after 12 hrs by Annexin V-FITC/propidium iodide staining based flow cytometry relative to control; assay type: functional
In short: (§2)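 RAJI cells exposed to compound or control medium for 12 or 48 h were washed in PBS and resuspended in binding buffer. They were stained with FITC annexin V and PI for 15 min in the dark, and fluorescence was measured by flow cytometry.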

Raji [16] = assay: Induction of apoptosis in human Raji cells assessed as necrotic cells at 0.5 uM after 12 hrs by Annexin V-FITC/propidium iodide staining based flow cytometry relative to control; assay type: functional; in short: as §2
Raji [17] = assay: Induction of apoptosis in human Raji cells assessed as early apoptotic cells at 1 uM after 12 hrs by Annexin V-FITC/propidium iodide staining based flow cytometry (reference value: 2.3%); assay type: functional; in short: as §2
Raji [18] = assay: Induction of apoptosis in human Raji cells assessed as necrotic cells at 1 uM after 12 hrs by Annexin V-FITC/propidium iodide staining based flow cytometry relative to control; assay type: functional; in short: as §2
Raji [19] = assay: Induction of apoptosis in human Raji cells assessed as necrotic cells at 0.5 uM after 48 hrs by Annexin V-FITC/propidium iodide staining based flow cytometry relative to control; assay type: functional; in short: as §2
Raji [20] = assay: Induction of apoptosis in human Raji cells assessed as necrotic cells at 1 uM after 48 hrs by Annexin V-FITC/propidium iodide staining based flow cytometry relative to control; assay type: functional; in short: as §2
Raji [21] = assay: Induction of apoptosis in human Raji cells assessed as downregulation of Cyclin D3 expression after 12 hrs by Western blot method; assay type: functional, cell-based
In short: (§3)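 After compound exposure (12 h for cell-cycle and apoptosis markers), RAJI cells were lysed in 1% NP-40 buffer. Protein at 50 μg per lane was run on 3–12% SDS-PAGE and transferred to nitrocellulose. Blots were probed with primary antibodies (GAPDH as loading reference) and detected with an HRP secondary and enhanced chemiluminescence.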

Raji [22] = assay: Induction of apoptosis in human Raji cells assessed as downregulation of CDK6 expression after 12 hrs by Western blot method; assay type: functional, cell-based; in short: as §3
Mus musculus = assay: Toxicity in NOD/SCID nude mouse xenografted with human Raji cells assessed as reduction in body weight at 15 to 30 mg/kg, ip administered once daily for 2 weeks measured every day during compound dosing; assay type: organism-based; settings: in vivo, 336 h
In short: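 NOD/SCID mice implanted subcutaneously in the underarm with 5 × 10^6 RAJI cells in 100 μL RPMI 1640 with 10% serum; tumours grown about 1 week, then mice randomized. Body weight recorded daily; organ weights taken at end.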

ΔTm [1]: 26.6 °C
Activity [2]: Dose-dependent effect
IC50 [3]: 1560 nM
Drug uptake [7]: Not Active
SMILES: CN(C)CCCNc1c2ccccc2nc2c1oc1ccc(OCC3CCN(C)CC3)cc12
Activity (Homo sapiens [4]): Dose-dependent effect
Activity (Homo sapiens [5]): inactive
T/C (Raji [6]): 26.6%
Activity (Homo sapiens [8]): Active
Activity (Raji [9]): Dose-dependent effect
Activity (Raji [10]): 5.5%
Activity (Raji [11]): 19.4%
Activity (Raji [12]): 19.3%
Activity (Raji [13]): 57.1%
Activity (Raji [14]): 21.4%
Activity (Raji [15]): 0.2%
Activity (Raji [16]): 0%
Activity (Raji [17]): 18.9%
Activity (Raji [18]): 0%
Activity (Raji [19]): 0%
Activity (Raji [20]): 0%
Activity (Raji [21]): Dose-dependent effect
Activity (Raji [22]): Dose-dependent effect
Activity (Mus musculus): Non-Toxic
